Not all results are given here.
Apaf1 activ: activators of human Apaf-1 apoptosome | hit rate 0.31% among 330,000 | activity change, negative = activation, % at 20 µM | AID 489031 | Apaf-1 apoptosome caspase-3 activation, DEVD-Rh110 fluorescence; stronger effect = lower value | O14727;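 active = activity change at or below -40% at 20 µM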
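Material: reconstituted apoptosome of Apaf-1, cytochrome c, caspase-9, procaspase-3; times: 30 min preincubation, 50 min reaction, room temperature; measured by: fluorescence, 540 nm emission, 480 nm excitation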
Rh110 act interf: counter-screen for Apaf-1 activators: fluorescence interference. Rh110 fluorescence interference, quenched caspase reaction, Ex480/Em540. fluorescence interference (activity change), % at 20 µM, hits read low. 980 tested, under 10 active. AID 504616. shares compounds with Apaf1 activ;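 active = mean activity change at or below -40% when tested at 20 µM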
Apaf-1 act conf2: Apaf-1 (human) activation, single-dose confirmed | hit rate 5% among 980 | shares compounds with Apaf1 activ | reconstituted apoptosome caspase-3 activity, DEVD-Rh110 fluorescence; stronger effect = lower value | AID 504617 | activity change, negative = activation, % at 20 µM;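 active = mean activity change at or below -40%, meaning activation of 40% or more, at 20 µM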
Fluor interf act: counter-screen for Apaf-1 activators: fluorescence interference, dose response; shares compounds with Apaf1 activ; fluorescence interference counterscreen, Apaf-1 activator assay; EC50, µM; 55 tested, under 10 active; call rule not given here
* hit, by the source's call; / = no result shown.

SMILES | Apaf1 activ | Rh110 act interf | Apaf-1 act conf2 | others
Cc1cc(O)c(C(C)C)cc1N=Cc1cc([N+](=O)[O-])ccc1O | 44 | / | /
CCC(CC)c1nnc(NC(=O)CN2C(=O)c3ccccc3C2=O)s1 | 87 | / | /
COC(=O)CCC(=O)OC1(C)C(=O)C=C2C=C(C3CC3)N(CC3CC3)C=C2C1=O (stereo not given) | 57 | / | /
CC[C@]12c3[nH]c4ccc(Cl)cc4c3CCN1C(=O)[C@@H](CC(=O)NCC13CC4CC(CC(C4)C1)C3)C[C@@H]2C(=O)N1CCN(C(=O)c2ccco2)CC1 | 44 | / | /
O=C(N/N=C/c1cn(-c2ccccc2)nc1-c1cccnc1)c1ccccc1 | -52* | 0 | 16
COc1ccc2nc3cc(Cl)ccc3c(Nc3cc(CN4CCCC4)c(O)c(CN4CCCC4)c3)c2n1 | 62 | / | /
COc1ccc(S(N)(=O)=O)cc1-c1nnc2c3ccccc3c(C)nn12 | -54* | 14 | 13
CCN1CCN(S(=O)(=O)c2ccc(Cl)c(C(=O)Nc3ccccc3N3CCCC3)c2)CC1 | -74* | 11 | 13
Cc1ccc(S(=O)(=O)N(C)C)cc1NC(=O)c1ccccc1SCC(=O)N1CCCC1 | 41 | / | /
COn1c2c(c3c4nonc4ccc31)CCCC2 | 47 | / | / | Fluor interf act=>100
CCCCCc1ccc(OCCC[n+]2ccccc2)c(CCCCC)c1 | 66 | / | /
COCc1c(C(=O)OCC(=O)NCCN2C(=O)CSC2=O)oc2ccccc12 | -67* | -4 | 5
CC1(C)N([O-])c2cc([N+](=O)[O-])ccc2[N+]1=O | 66 | / | /
CCC(C)N(C(=O)COC(=O)c1cc([N+](=O)[O-])ccc1N1CCOCC1)C1CCS(=O)(=O)C1 (stereo not given) | 78 | / | /
CC(C)c1ccc(S(=O)(=O)/N=C2/C=CC(=O)c3ccccc32)cc1 | 72 | / | /
CCCCCc1ccc(OCCCC[n+]2ccccc2)c(CCCCC)c1 | 59 | / | /
c1cc(SC2CCCCC2)cc(-c2nc3cnccn3c2NC2CCCCC2)c1 | 41 | / | /
Cc1ccc(Sc2cc(Cl)nc(N)n2)cc1 | -387* | 19 | 8
CN(C)c1cc(Cl)c2nonc2c1N | 94 | / | /
CCC1CCCCN1C(=O)COc1ccc(N(C)S(=O)(=O)c2ccc(C)cc2)cc1 (stereo not given) | 51 | / | /
CC1CC(C)CN(CCCNC(=O)CN2C(=O)c3cccnc3Oc3ccc(Cl)cc32)C1 (stereo not given) | -148* | -1 | 9
COc1ccc2nc(NC(=O)c3sc4nc(C)cc(C)c4c3N)sc2c1 | -41* | -3 | 10
Cc1cc([N+](=O)[O-])c(C)cc1-c1ccc(/C=N/NC(=O)c2cccnc2)o1 | 55 | / | /
CCC(C)n1c(NC(=O)c2ccccc2)c(C#N)c2nc3ccccc3nc21 (stereo not given) | 93 | / | /
COC(=O)c1ccccc1-c1ccc(C(c2c(C)[nH][nH]c2=O)c2c(C)[nH][nH]c2=O)o1 | 79 | / | /
SMILES | Apaf1 activ | Rh110 act interf | Apaf-1 act conf2 | others
Cc1ccccc1C(=O)c1cccn1CC(=O)NCc1ccc(Cl)cc1 | -92* | 7 | 16
C=C(C)C(=O)Nc1cccc(C2=NOC3(C2)C[C@@H](C(N)=O)N(C(=O)CCCCC)C3)c1 (stereo not given in full) | -333* | 5 | -121* | Fluor interf act=>100
COc1ccc2sc(-c3ccccc3OC)c(-c3ccc(OCCN(C)C)cc3)c2c1 | 65 | / | /
O=C1NC2=C(CCc3ccccc32)C(c2ccc(Br)cc2)N1 (stereo not given) | 69 | / | /
Cc1cc(-c2nnc(CCC(=O)NC(C)(C)C34CC5CC(CC(C5)C3)C4)o2)no1 | -55* | 8 | 5
Cc1cccc(C)c1NC(=O)Cn1cc(C=O)c2ccccc21 | -251* | 0 | -43* | Fluor interf act=>100
COc1ccc(-c2nc(C(=O)NCC3CCCO3)cc3c2[nH]c2ccccc23)cc1 (stereo not given) | -224* | 17 | 21
CCCN(CC(=O)Nc1ccccc1OC)C(=O)c1cc(S(=O)(=O)NCc2ccccc2)ccc1C | 62 | / | /
COc1ccc(CCNC(=O)C(=O)NCC2CCCN2S(=O)(=O)c2ccc(OC)cc2)cc1 (stereo not given) | 61 | / | /
C#CCOCCOCCOCCNc1nc(N2CCN(C(=O)CCCCCCCCCCNC(=O)[C@H](CCCCN)n3cc(C)nn3)CC2)nc(N2CCN(C(=O)CCCCCCCCCCNC(=O)[C@@H]([C@H](C)CC)n3cc(CCCCCN)nn3)CC2)n1 | 82 | / | /
Cc1ccsc1C=Nc1ccc(O)cc1 | 94 | / | /
CC1(C)S[C@@H]2[C@H](NC(=O)[C@H](N)c3ccccc3)C(=O)N2[C@H]1C(=O)O | -2 | / | /
CC(=O)[C@@H]1[C@@H]2C(=O)N(c3ccc(F)c(Cl)c3)C(=O)[C@@H]2C2c3ccccc3C=CN21 (stereo not given in full) | 72 | / | /
CN(C)S(=O)(=O)c1ccc(NC(=O)CN2CCCC2c2ccc3c(c2)OCCCO3)cc1 (stereo not given) | 46 | / | /
